Our source for the Activity values is ChEMBL document CHEMBL1144203, “Synthesis and antiviral evaluation of acyclic azanucleosides developed from sulfanilamide as a lead structure” (Bioorg Med Chem, 2008).

In data set [1] the test system is Respiratory syncytial virus. Put plainly: Antiviral activity against respiratory syncytial virus infected in HeLa cells assessed as inhibition of virus-induced cytopathic effect at 100 uM by MTS assay. The data set is classed as functional, organism-based. The essentials: (§1)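 HeLa cells were infected with the virus, and compounds were tested up to 100 μM. EC50 is the concentration that halves virus-induced cytopathic effect, read by visual CPE scoring or by MTS formazan colorimetric viability measurement.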

The nature of data set [2]: Cytotoxicity against CRFK cells assessed as decrease in cell viability upto 100 uM by MTS assay. In kind it is cell-based, Felis catus. The note with it: cat. A general note: Tetrazolium assays rely on reduction of a dye to a coloured formazan, in cell work by metabolically active cells.
The test system of another data set is HeLa. The data set is described as follows: Cytotoxicity against human HeLa cells assessed as decrease in cell viability upto 100 uM by MTS assay. In kind it is functional, cell-based. The method, boiled down:
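Uninfected HeLa host cells were tested up to 100 μM. CC50 is the concentration causing a 50% drop in cell viability by colorimetric formazan-based MTS assay. Alternatively, MCC is the minimal concentration giving microscopically detectable alteration of normal cell morphology.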

The test system of the next data set is Human alphaherpesvirus 1. The data set is described as follows: Antiviral activity against HSV1 virus infected in HEL cells assessed as inhibition of virus-induced cytopathic effect at 100 uM by MTS assay. In kind it is functional, organism-based. A general note: Protection from cytopathic effect is a common read-out in antiviral testing.
The test system of another data set is Human respirovirus 3. Put plainly: Antiviral activity against Parainfluenza 3 virus infected in Vero cells assessed as inhibition of virus-induced cytopathic effect at 100 uM by MTS assay. In kind it is functional, organism-based. The method, boiled down:
(§2)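 Vero cell monolayers were infected with the virus in cell-based CPE assays. EC50 is the concentration giving 50% inhibition of virus-induced cytopathic effect, scored visually or by MTS formazan colorimetric cell-viability read-out. The highest concentration tested was 100 μM for most compounds and lower for a few.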

The subject of a further data set is HEL. The data set is described as follows: Cytotoxicity against HEL cells assessed as decrease in cell viability upto 100 uM by MTS assay. The note with it: human. In kind it is cell-based.
Data set [3] relates to Mammalian orthoreovirus 1. Put plainly: Antiviral activity against Reovirus1 infected in Vero cells assessed as inhibition of virus-induced cytopathic effect at 100 uM by MTS assay. The data set is classed as functional, organism-based. The essentials: as §2
The subject of a further data set is Sindbis virus. Put plainly: Antiviral activity against Sindbis virus infected in Vero cells assessed as inhibition of virus-induced cytopathic effect at 100 uM by MTS assay. The data set is classed as functional, organism-based. The method, boiled down: as §2
A further data set has as its system Felid alphaherpesvirus 1. The data set is described as follows: Antiviral activity against feline herpes virus infected in CRFK cells assessed as inhibition of virus-induced cytopathic effect at 100 uM by MTS assay. In kind it is functional, organism-based.
The test system of data set [4] is Coxsackievirus B4. The data set is described as follows: Antiviral activity against Coxsackievirus B4 infected in Vero cells assessed as inhibition of virus-induced cytopathic effect at 100 uM by MTS assay. The data set is classed as functional, organism-based. The method, boiled down: as §2
In a further data set the test system is Human alphaherpesvirus 2. The data set is described as follows: Antiviral activity against HSV2 virus infected in HEL cells assessed as inhibition of virus-induced cytopathic effect at 100 uM by MTS assay. The data set is classed as functional, organism-based.
A further data set has as its system Punta Toro virus. Put plainly: Antiviral activity against Punta Toro virus infected in Vero cells assessed as inhibition of virus-induced cytopathic effect at 100 uM by MTS assay. In kind it is functional, organism-based. The essentials: as §2
A further data set deals with MDCK. The data set is described as follows: Cytotoxicity against MDCK cells assessed as decrease in cell viability upto 100 uM by MTS assay. In kind it is cell-based, Canis lupus familiaris. The note with it: dog.
The test system of data set [5] is Coxsackievirus B4. Put plainly: Antiviral activity against Coxsackievirus B4 infected in HeLa cells assessed as inhibition of virus-induced cytopathic effect at 100 uM by MTS assay. The data set is classed as functional, organism-based. The essentials: as §1
The next data set deals with Feline coronavirus. The data set is described as follows: Antiviral activity against feline coronavirus infected in CRFK cells assessed as inhibition of virus-induced cytopathic effect at 100 uM by MTS assay. The data set is classed as functional, organism-based.

Structures are written as SMILES. Calls of active or inactive are those of the source. The rule behind the calls is not given here.

On to `CC(C)(C)C(=O)OCCN(Cn1ccc(=O)[nH]c1=O)S(=O)(=O)c1cccc(N)c1`, for which the result (in data set [1]; in the data set on HeLa; in the data set with Human alphaherpesvirus 1; in the data set on Human respirovirus 3; in data set [3]; with Sindbis virus) was inactive. Further, the outcome in the data set with Felid alphaherpesvirus 1, in the data set with Coxsackievirus B4 [4], in the data set with Human alphaherpesvirus 2, in the data set on Punta Toro virus, in the data set on Coxsackievirus B4 [5] and with Feline coronavirus was inactive. Moreover, the Activity result (in data set [2]; in the data set on HEL; with MDCK) was “Not Active” throughout.
Regarding `CC(C)(C)C(=O)OCCN(Cn1ccc(=O)[nH]c1=O)S(=O)(=O)c1ccccc1N`, the outcome (in [1]; in the data set with HeLa; with Human alphaherpesvirus 1; in the data set on Human respirovirus 3; in [3]; in the data set on Sindbis virus) was inactive. For the same compound, the result with Felid alphaherpesvirus 1, in the data set with Coxsackievirus B4 [4], in the data set on Human alphaherpesvirus 2, in the data set on Punta Toro virus, in the data set with Coxsackievirus B4 [5] and in the data set on Feline coronavirus was inactive. Moreover, the Activity entry (in data set [2]; in the data set on HEL; with MDCK) was “Not Active” in each case.
Regarding `Cc1cn(CN(CCO)S(=O)(=O)c2ccc(N)cc2)c(=O)[nH]c1=O`, the outcome (in [1]; in the data set on HeLa; in the data set on Human alphaherpesvirus 1; with Human respirovirus 3; in data set [3]; in the data set on Sindbis virus) was inactive. The result in the data set with Felid alphaherpesvirus 1, in the data set with Coxsackievirus B4 [4], in the data set on Human alphaherpesvirus 2, with Punta Toro virus, in the data set on Coxsackievirus B4 [5] and in the data set on Feline coronavirus was inactive. Further, the Activity entry (in data set [2]; in the data set with HEL; in the data set on MDCK) was “Not Active” in each case.
Regarding `CC(=O)Nc1ccc(S(=O)(=O)N(CCOC(=O)C(C)(C)C)Cn2cc(F)c(=O)[nH]c2=O)cc1`, the result (in [1]; in the data set with HeLa; in the data set on Human alphaherpesvirus 1; in the data set on Human respirovirus 3; in data set [3]; in the data set with Sindbis virus) was inactive. The result with Felid alphaherpesvirus 1, in the data set with Coxsackievirus B4 [4], with Human alphaherpesvirus 2, with Punta Toro virus, with Coxsackievirus B4 [5] and with Feline coronavirus was inactive. The Activity result (in data set [2]; with HEL; with MDCK) was “Not Active” in each case.
In the case of `Cc1cn(CN(CCOC(=O)C(C)(C)C)S(=O)(=O)c2ccccc2N)c(=O)[nH]c1=O`, the outcome (in data set [1]; with HeLa; with Human alphaherpesvirus 1; in the data set with Human respirovirus 3; in data set [3]; with Sindbis virus) was inactive. In addition, the result in the data set with Felid alphaherpesvirus 1, in the data set on Coxsackievirus B4 [4], with Human alphaherpesvirus 2, in the data set with Punta Toro virus, in the data set on Coxsackievirus B4 [5] and in the data set on Feline coronavirus was inactive. In addition, the Activity result (in [2]; with HEL; with MDCK) was “Not Active” each time.
As for `Cc1cn(CN(CCOC(=O)C(C)(C)C)S(=O)(=O)c2cccc([N+](=O)[O-])c2)c(=O)[nH]c1=O`, the outcome (in [1]; in the data set with HeLa; with Human alphaherpesvirus 1; in the data set on Human respirovirus 3; in [3]; in the data set on Sindbis virus) was inactive. Also, the outcome in the data set on Felid alphaherpesvirus 1, with Coxsackievirus B4 [4], in the data set with Human alphaherpesvirus 2, with Punta Toro virus, in the data set with Coxsackievirus B4 [5] and in the data set with Feline coronavirus was inactive. The Activity result (in data set [2]; in the data set with HEL; with MDCK) was “Not Active” in each case.
Turning to `Cc1cn(CN(CCOC(=O)C(C)(C)C)S(=O)(=O)c2ccc(N)cc2)c(=O)[nH]c1=O`, the outcome (in data set [1]; with HeLa; in the data set with Human alphaherpesvirus 1; with Human respirovirus 3; in data set [3]; in the data set with Sindbis virus) was inactive. In addition, the outcome with Felid alphaherpesvirus 1, in the data set with Coxsackievirus B4 [4], in the data set on Human alphaherpesvirus 2, in the data set with Punta Toro virus, in the data set on Coxsackievirus B4 [5] and in the data set on Feline coronavirus was inactive. For the same compound, the Activity result (in [2]; with HEL; with MDCK) was “Not Active” throughout.
In the case of `Cc1cn(CN(CCOC(=O)C(C)(C)C)S(=O)(=O)c2cccc(N)c2)c(=O)[nH]c1=O`, the outcome (in data set [1]; in the data set on HeLa; with Human alphaherpesvirus 1; in the data set with Human respirovirus 3; in data set [3]; with Sindbis virus) was inactive. Moreover, the result in the data set on Felid alphaherpesvirus 1, in the data set on Coxsackievirus B4 [4], in the data set with Human alphaherpesvirus 2, with Punta Toro virus, with Coxsackievirus B4 [5] and in the data set on Feline coronavirus was inactive. In addition, the Activity result (in data set [2]; in the data set with HEL; with MDCK) was “Not Active” each time.
On to `Cc1cn(CN(CCO)S(=O)(=O)c2ccccc2N)c(=O)[nH]c1=O`, for which the outcome (in data set [1]; in the data set on HeLa; with Human alphaherpesvirus 1; in the data set on Human respirovirus 3; in [3]; with Sindbis virus) was inactive. The result with Felid alphaherpesvirus 1, with Coxsackievirus B4 [4], in the data set on Human alphaherpesvirus 2, in the data set on Punta Toro virus, in the data set on Coxsackievirus B4 [5] and with Feline coronavirus was inactive. For the same compound, the Activity entry (in [2]; in the data set on HEL; with MDCK) was “Not Active” each time.
As to `Cc1cn(CN(CCO)S(=O)(=O)c2cccc(N)c2)c(=O)[nH]c1=O`, the outcome (in data set [1]; with HeLa; with Human alphaherpesvirus 1; in the data set with Human respirovirus 3; in data set [3]; in the data set on Sindbis virus) was inactive. Further, the outcome with Felid alphaherpesvirus 1, with Coxsackievirus B4 [4], in the data set on Human alphaherpesvirus 2, in the data set on Punta Toro virus, in the data set with Coxsackievirus B4 [5] and in the data set with Feline coronavirus was inactive. Also, the Activity entry (in data set [2]; in the data set on HEL; in the data set on MDCK) was “Not Active” in each case.
